In ChEMBL document CHEMBL5724801, “EUbOPEN Chemogenomics Library - Multiplex” (2024):
Several values for one entry are separate records, joined by “and”; a condition that tells them apart may be missing. Equal values may be shown once.

System: U2OS
Experiment: Multiplex assay against U2OS
Format: toxicity, cell-based
Details: human
How it was run: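 Phenotypes for tubulin, mitochondrial mass and membrane permeability are expressed as per cents of healthy-nucleus cells. Cells were stained live at seeding with Hoechst33342, BioTracker Green Microtubule Cytoskeleton Dye, MitoTracker Red and Annexin V Alexa Fluor 680, then imaged after compound addition on a CQ1 microscope at 37°C and 5% CO2. Machine-learning gating in CellPathfinder separated Hoechst high-intensity objects from normal cells, divided normal cells by nuclear state (healthy, pyknosed, fragmented) and divided pyknosed cells into mitotic or apoptotic.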

[1] = 12 h, 1 µM, compound concentration 1 uM
[2] = 12 h, 10 µM, compound concentration 10 uM
[3] = 24 h, 1 µM, compound concentration 1 uM
[4] = 24 h, 10 µM, compound concentration 10 uM
[5] = 48 h, 1 µM, compound concentration 1 uM
[6] = 48 h, 10 µM, compound concentration 10 uM

For `Cc1ccc(C(C)(O)c2nc3ccccc3s2)c(C)c1` (centres undefined), the “Population Apoptotic (%)” value [1] was 86% and 100%, the “Population Fragmented Nuclei (%)” value [1] was 19% and 17% and the “Population Healthy Nuclei (%)” value [1] was 70% and 78%. The “Population Hoechst High Intensity Objects (%)” value [1] was 3% and 0%, the “Population Membrane Permeable-Phenotype (%)” value [1] was 4% and 9% and the “Population Mitochondria Different-Phenotype (%)” value [1] was 1% and 4%. For the same compound, the “Population Mitotic Cells (%)” value [1] was 13% and 0%, the “Population Normal (%)” value [1] was 96% and 99% and the “Population Pyknosed Nuclei (%)” value [1] was 9% and 3%. The “Population Tubulin-Different-Phenotype (%)” value [1] was 2% and 5%, the “Total Cell Count” value [1] was 249 and 141 and the “Population Apoptotic (%)” value [2] was 100% and 66%. The “Population Fragmented Nuclei (%)” value [2] was 25% and 18%, the “Population Healthy Nuclei (%)” value [2] was 67% and 77% and the “Population Hoechst High Intensity Objects (%)” value [2] was 2% and 4%. The “Population Membrane Permeable-Phenotype (%)” value [2] was 9% and 3%, the “Population Mitochondria Different-Phenotype (%)” value [2] was 3% and 1% and the “Population Normal (%)” value [2] was 97% and 95%. For the same compound, the “Population Pyknosed Nuclei (%)” value [2] was 6% and 3%, the “Population Tubulin-Different-Phenotype (%)” value [2] was 3% and 1% and the “Total Cell Count” value [2] was 234 and 89. For the same compound, the “Population Apoptotic (%)” value [3] was 92% and 90%, the “Population Fragmented Nuclei (%)” value [3] was 22% and 13% and the “Population Healthy Nuclei (%)” value [3] was 69% and 80%. For the same compound, the “Population Hoechst High Intensity Objects (%)” value [3] was 1% and 0%, the “Population Membrane Permeable-Phenotype (%)” value [3] was 4% and 6% and the “Population Mitochondria Different-Phenotype (%)” value [3] was 0% and 3%. For the same compound, the “Population Mitotic Cells (%)” value [3] was 7% and 10%, the “Population Normal (%)” value [3] was 98% and 99% and the “Population Pyknosed Nuclei (%)” value [3] was 8% and 6%. The “Population Tubulin-Different-Phenotype (%)” value [3] was 3% and 4%, the “Total Cell Count” value [3] was 327 and 159 and the “Population Apoptotic (%)” value [4] was 88% and 75%. For the same compound, the “Population Fragmented Nuclei (%)” value [4] was 22% and 16%, the “Population Healthy Nuclei (%)” value [4] was 71% and 75% and the “Population Hoechst High Intensity Objects (%)” value [4] was 1% and 4%. The “Population Membrane Permeable-Phenotype (%)” value [4] was 5% and 3%, the “Population Mitochondria Different-Phenotype (%)” value [4] was 3% and 1% and the “Population Mitotic Cells (%)” value [4] was 11% and 25%. For the same compound, the “Population Normal (%)” value [4] was 98% and 95%, the “Population Pyknosed Nuclei (%)” value [4] was 6% and 7% and the “Population Tubulin-Different-Phenotype (%)” value [4] was 3%. The “Total Cell Count” value [4] was 272 and 113, the “Population Apoptotic (%)” value [5] was 88% and 94% and the “Population Fragmented Nuclei (%)” value [5] was 16% and 15%. For the same compound, the “Population Healthy Nuclei (%)” value [5] was 74% and 76%, the “Population Hoechst High Intensity Objects (%)” value [5] was 2% and 3% and the “Population Membrane Permeable-Phenotype (%)” value [5] was 5% and 6%. The “Population Mitochondria Different-Phenotype (%)” value [5] was 2% and 3%, the “Population Mitotic Cells (%)” value [5] was 11% and 5% and the “Population Normal (%)” value [5] was 97% and 96%. For the same compound, the “Population Pyknosed Nuclei (%)” value [5] was 9% and 8%, the “Population Tubulin-Different-Phenotype (%)” value [5] was 2% and 5% and the “Total Cell Count” value [5] was 442 and 215. The “Population Apoptotic (%)” value [6] was 96% and 85%, the “Population Fragmented Nuclei (%)” value [6] was 23% and 11% and the “Population Healthy Nuclei (%)” value [6] was 69% and 83%. The “Population Hoechst High Intensity Objects (%)” value [6] was 2% and 5%, the “Population Membrane Permeable-Phenotype (%)” value [6] was 6% and 5% and the “Population Mitochondria Different-Phenotype (%)” value [6] was 1%. The “Population Normal (%)” value [6] was 97% and 94%, the “Population Pyknosed Nuclei (%)” value [6] was 7% and 5% and the “Population Tubulin-Different-Phenotype (%)” value [6] was 4%. For the same compound, the “Total Cell Count” value [6] was 365 and 147.
